Results taken from ChEMBL document CHEMBL2417550, “Inhibition of the Escherichia coli 6-oxopurine phosphoribosyltransferases by nucleoside phosphonates: potential for new antibacterial agents” (J Med Chem, 2013).
Values after ≈ are worked out from the molar mass of the structure shown. Active and inactive are the calls of the source. The calls are words filed in the database; no cut-off is given here.

Legend:
[1] = test system: Mycobacterium tuberculosis; test: Antimycobacterial activity against Mycobacterium tuberculosis H37Ra ATCC 25177 at >= 250 uM after 5 days by resazurin reduction assay; type: functional, organism-based
How it was run: (§1)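 M. tuberculosis H37Ra grown at 37 °C in 7H9 with OADC, 0.5% glycerol, 0.05% Tween-80 for about 14 days to mid-exponential phase (OD600 0.4−0.8). Diluted to OD600 0.001 (about 2 × 10^4 CFU/ml) in 7H9S with 0.5% DMSO and exposed to serially diluted compounds. Incubated 5 days at 37 °C, then resazurin added. Fluorescence (ex 530/em 580 nm) read 30 h later. Signal normalised to no-inhibitor and no-bacteria controls to give IC50.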

[2] = Selectivity index, ratio of EC50 for human A549 cells to MIC50 for Mycobacterium tuberculosis H37Ra ATCC 25177; type: functional
[3] = Inhibition of Escherichia coli HPRT expressed in Escherichia coli SPhi606 using hypoxanthine as substrate by spectrophotometric analysis
How it was run: (§2)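 Enzymes (wild-type XGPRT, HPRT, and the XGPRT mutant lacking six flexible-loop residues) were expressed in E. coli SΦ606, purified to homogeneity and stored at −70 °C in 0.1 M Tris-HCl, 10 mM MgCl2, 1 mM DTT, pH 7.4. Ki was determined spectrophotometrically. Fixed base was 60 μM: guanine for XGPRT, hypoxanthine for HPRT. PRib-PP was varied from 14 to 1000 μM, and inhibitor from 0.1 to 140 μM.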

[4] = Inhibition of Escherichia coli recombinant XGPRT mutant expressed in Escherichia coli SPhi606 using guanine as substrate by spectrophotometric analysis; how it was run: as §2
[5] = Inhibition of Escherichia coli XGPRT expressed in Escherichia coli SPhi606 using guanine as substrate by spectrophotometric analysis; how it was run: as §2
[6] = Binding affinity to Escherichia coli XGPRT
[7] = (§3) Non-competitive inhibition of Escherichia coli HPRT expressed in Escherichia coli SPhi606 using hypoxanthine as substrate by spectrophotometric analysis in presence of PRib-PP; how it was run: as §2
[8] = Competitive inhibition of Escherichia coli XGPRT expressed in Escherichia coli SPhi606 using guanine as substrate by spectrophotometric analysis in presence of pyrophosphate
How it was run: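 Ki was determined spectrophotometrically on purified XGPRT expressed in E. coli SΦ606, with guanine fixed at 60 μM. PRib-PP was varied from 14 to 1000 μM, and inhibitor from 0.1 to 140 μM. Pyrophosphate (33 μM) was added to the assay mixture along with the inhibitor.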

Escherichia coli [9] = test: Competitive inhibition of Escherichia coli XGPRT expressed in Escherichia coli SPhi606 using guanine as substrate by spectrophotometric analysis in presence of PRib-PP; how it was run: as §2
A549 = test: Cytotoxicity against human A549 cells after 4 days by coulter counter analysis; type: cell-based; conditions: A549, 96 h
[10] = test system: Mycobacterium tuberculosis; test: Antimycobacterial activity against Mycobacterium tuberculosis H37Ra ATCC 25177 after 5 days by resazurin reduction assay; type: functional, organism-based; conditions: H37Ra ATCC 25177, 120 h; how it was run: as §1
Escherichia coli [11] = test: as §3; how it was run: as §2

SMILES | Ki [3] [µM] | Ki [4] [µM] | Ki [5] [µM] | other results
O=c1[nH]cnc2c1ncn2CC(COCP(=O)(O)O)COCP(=O)(O)O | 0.8 | – | – | Activity [1]: inactive; Selectivity Index [2]: 4
Nc1nc2c(ncn2C(COCP(=O)(O)O)C(O)COCP(=O)(O)O)c(=O)[nH]1 (centres undefined) | – | 14 | 21 | –
Nc1nc2c(ncn2CCOCCP(=O)(O)O)c(=O)[nH]1 | – | 11 | 0.7 | –
Nc1nc2c(ncn2[C@@H]2O[C@H](COP(=O)(O)O)[C@@H](O)[C@H]2O)c(=O)[nH]1 | 526 | 120 | – | Ki [6]: 4.5 µM
Nc1nc2c(ncn2[C@@H]2CN(C(=O)CP(=O)(O)O)C[C@@H]2O)c(=O)[nH]1 | – | > 250 | > 250 | –
O=c1[nH]cnc2c1ncn2CCOCCP(=O)(O)O | 17 | 46 | 1.5 | –
Nc1nc2c(ncn2CC(O)COCP(=O)(O)O)c(=O)[nH]1 (centres undefined) | > 700 | ≥ 3 | – | Ki [7]: 35 µM; Ki [8]: 0.32 µM
Nc1nc2c(ncn2[C@H]2CCN(C(=O)CP(=O)(O)O)C2)c(=O)[nH]1 | – | 3 | 0.23 | Activity [1]: inactive; Selectivity Index [2]: >=17; inhibition (Escherichia coli [9]): Active
CC(C)(C)C(=O)SCCOP(=O)(CC(=O)N1CC[C@H](n2cnc3c(=O)[nH]c(N)nc32)C1)OCCSC(=O)C(C)(C)C | – | – | – | EC50 (A549): > 300 µM; IC50 [10]: 5 µM; MIC99 [10]: 20 µM (≈ 12.6 µg/mL)
Nc1nc2c(ncn2CC(COCP(=O)(O)O)COCP(=O)(O)O)c(=O)[nH]1 | – | 0.24 | 0.01 | Activity [1]: inactive; Selectivity Index [2]: >=17
Nc1nc2c(ncn2CC(COCCP(=O)(O)O)OCCP(=O)(O)O)c(=O)[nH]1 (centres undefined) | – | – | 0.11 | Activity [1]: inactive; Selectivity Index [2]: >=17
Nc1nc2c(ncn2C(COCP(=O)(O)O)COCP(=O)(O)O)c(=O)[nH]1 | – | 16 | 3 | –
O=c1[nH]cnc2c1ncn2C(COCP(=O)(O)O)COCP(=O)(O)O | – | – | 73 | –
Nc1nc2c(ncn2[C@@H]2CN(C(=O)CP(=O)(O)O)C[C@H]2OC(=O)CP(=O)(O)O)c(=O)[nH]1 | – | 2.6 | 0.4 | inhibition (Escherichia coli [9]): Active
Nc1nc2c(ncn2[C@H]2CN(C(=O)CP(=O)(O)O)C[C@H]2O)c(=O)[nH]1 | – | 3 | 2.2 | inhibition (Escherichia coli [9]): Active
CCOC(=O)[C@H](Cc1ccccc1)NP(=O)(CCOCC(Cn1cnc2c(=O)[nH]c(N)nc21)OCCP(=O)(N[C@@H](Cc1ccccc1)C(=O)OCC)N[C@@H](Cc1ccccc1)C(=O)OCC)N[C@@H](Cc1ccccc1)C(=O)OCC (some centres undefined) | – | – | – | EC50 (A549): 100 µM; IC50 [10]: 5 µM; MIC99 [10]: 20 µM (≈ 22.8 µg/mL)
CCOC(=O)[C@H](Cc1ccccc1)NP(=O)(COCC(COCP(=O)(N[C@@H](Cc1ccccc1)C(=O)OCC)N[C@@H](Cc1ccccc1)C(=O)OCC)Cn1cnc2c(=O)[nH]c(N)nc21)N[C@@H](Cc1ccccc1)C(=O)OCC | – | – | – | EC50 (A549): > 300 µM; IC50 [10]: 5 µM; MIC99 [10]: 20 µM (≈ 22.6 µg/mL)
O=c1[nH]cnc2c1ncn2CC(O)COCP(=O)(O)O (centres undefined) | 73 | > 200 | 16 | inhibition (Escherichia coli [11]): Active
O=C(CP(=O)(O)O)N1CC[C@@H](n2cnc3c(=O)[nH]cnc32)C1 | 35 | > 200 | > 200 | –
CCOC(=O)[C@H](Cc1ccccc1)NP(=O)(COCC(COCP(=O)(N[C@@H](Cc1ccccc1)C(=O)OCC)N[C@@H](Cc1ccccc1)C(=O)OCC)Cn1cnc2c(=O)[nH]cnc21)N[C@@H](Cc1ccccc1)C(=O)OCC | – | – | – | EC50 (A549): 100 µM; IC50 [10]: 5 µM; MIC99 [10]: 20 µM (≈ 22.3 µg/mL)
